This passage reports Km results from ChEMBL document CHEMBL1221368, “Identification of small molecule compounds with higher binding affinity to guanine deaminase (cypin) than guanine” (Bioorg Med Chem, 2010).

Substrate in the data set: Nc1nc2[nH]cnc2c(=O)[nH]1
Put plainly: Activity at GDA by colorimetric assay. Summed up:
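Purified rabbit liver guanine deaminase, 8 × 10^-3 U, incubated with guanine at 2, 5, 7, 10, 12, 15, 17 and 20 µM plus inhibitor at 8 or 20 µM. Run in TBS (25 mM Tris-HCl, 137 mM NaCl, 2.7 mM KCl) at pH 7.4 and 25 °C. Guanine hydrolysis followed as OD change at 245 nm. Kinetic constants taken from Lineweaver–Burk plots (1/V vs 1/S).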

B1: Guanine deaminase (Homo sapiens), Q9Y2T3 (protein)
chain: MCAAQMPPLAHIFRGTFVHSTWTCPMEVLRDHLLGVSDSGKIVFLEEASQQEKLAKEWCFKPCEIRELSHHEFFMPGLVDTHIHASQYSFAGSSIDLPLLEWLTKYTFPAEHRFQNIDFAEEVYTRVVRRTLKNGTTTACYFATIHTDSSLLLADITDKFGQRAFVGKVCMDLNDTFPEYKETTEESIKETERFVSEMLQKNYSRVKPIVTPRFSLSCSETLMGELGNIAKTRDLHIQSHISENRDEVEAVKNLYPSYKNYTSVYDKNNLLTNKTVMAHGCYLSAEELNVFHERGASIAHCPNSNLSLSSGFLNVLEVLKHEVKIGLGTDVAGGYSYSMLDAIRRAVMVSNILLINKVNEKSLTLKEVFRLATLGGSQALGLDGEIGNFEVGKEFDAILINPKASDSPIDLFYGDFFGDISEAVIQKFLYLGDDRNIEEVYVGGKQVVPFSSSV
Regarding B1, the Km was determined as 11.2 µM.
